Assay [1] addresses T1, Pituitary adenylate cyclase-activating polypeptide type I receptor (Homo sapiens, UniProt P41586). Kind of assay: Agonist activity at human recombinant PAC1 receptor expressed in CHO cells assessed as PACAP38-induced calcium mobilization by FLIPR assay. The format is functional, cell-based. In outline:
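CHO cells stably expressing recombinant human PAC1, plated 24 h before assay, loaded with fluo-4 AM for 60 min at 37 °C in the dark, then rinsed into HBSS for 15 min at 37 °C. EC50 and efficacy came from nonlinear regression; 4-10 independent assays in duplicate.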
Target sequence in this assay (P41586 whole entry): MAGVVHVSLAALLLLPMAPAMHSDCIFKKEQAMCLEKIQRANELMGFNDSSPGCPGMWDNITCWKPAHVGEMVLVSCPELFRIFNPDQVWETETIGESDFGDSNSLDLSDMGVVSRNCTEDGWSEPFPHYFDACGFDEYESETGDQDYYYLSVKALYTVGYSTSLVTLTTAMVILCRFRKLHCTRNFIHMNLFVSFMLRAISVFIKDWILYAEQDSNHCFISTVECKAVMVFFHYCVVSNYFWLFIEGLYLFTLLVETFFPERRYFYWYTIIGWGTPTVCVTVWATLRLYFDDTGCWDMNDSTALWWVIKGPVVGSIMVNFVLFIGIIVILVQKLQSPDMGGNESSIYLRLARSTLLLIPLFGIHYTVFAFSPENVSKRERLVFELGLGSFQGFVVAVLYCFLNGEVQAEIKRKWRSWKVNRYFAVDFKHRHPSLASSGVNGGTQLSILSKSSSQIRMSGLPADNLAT

In assay [2] the target is T1, Pituitary adenylate cyclase-activating polypeptide type I receptor. Kind of assay: Displacement of [125I]Ac-PACAP27 from human recombinant PAC1 receptor expressed in CHO cells by gamma- counter. The format is cell-based. A general note: In a radioligand displacement assay an active substance lowers the binding of a labelled ligand.
Target sequence in this assay (P41586 whole entry): as above
Assay [3] has the same target. Kind of assay: Agonist activity at human recombinant PAC1 receptor expressed in CHO cells assessed as PACAP38-induced calcium mobilization by FLIPR assay relative to PACAP38. It counts as functional, cell-based. In outline: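 CHO cells stably expressing recombinant human PAC1, plated 24 h before assay, loaded with fluo-4 AM for 60 min at 37 °C in the dark, then rinsed into HBSS for 15 min at 37 °C. Peptide was added 18 s into a 150 s read (ex 480/em 525 nm), at final concentrations of 1 × 10-12 to 1 × 10^-5 M. Response was normalised to 1 × 10^-5 M PACAP38 on each plate. EC50 and efficacy came from nonlinear regression; 4-10 independent assays in duplicate.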
Target sequence in this assay (P41586 21-468 limits assumed): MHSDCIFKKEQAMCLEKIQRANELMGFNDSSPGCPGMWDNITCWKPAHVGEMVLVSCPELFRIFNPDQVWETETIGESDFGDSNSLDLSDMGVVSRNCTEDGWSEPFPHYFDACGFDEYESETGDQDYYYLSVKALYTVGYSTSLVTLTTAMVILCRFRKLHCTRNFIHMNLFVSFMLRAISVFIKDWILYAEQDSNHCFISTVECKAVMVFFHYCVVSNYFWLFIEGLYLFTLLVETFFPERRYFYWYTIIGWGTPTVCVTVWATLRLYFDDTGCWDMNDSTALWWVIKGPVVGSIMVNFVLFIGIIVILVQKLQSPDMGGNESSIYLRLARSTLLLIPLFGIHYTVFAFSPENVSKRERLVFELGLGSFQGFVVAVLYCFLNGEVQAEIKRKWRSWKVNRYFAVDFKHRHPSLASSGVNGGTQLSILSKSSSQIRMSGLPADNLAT

Consider 8 molecules from ChEMBL document CHEMBL1138520, “Molecular and conformational determinants of pituitary adenylate cyclase-activating polypeptide (PACAP) for activation of the PAC1 receptor” (J Med Chem, 2009).

Structures are written as SMILES. Where a SMILES comes first, the peptide text is derived from it. [ ]: non-standard residue; d: D form. Aad = N[C@@H](CCCC(=O)O)C(=O)O; Aib = CC(C)(N)C(=O)O

The EC50 is the midpoint of the concentration-response curve. In general, IC50 refers to the concentration that gives 50% inhibition. The term Emax denotes the maximal effect, on the per cent scale that the assay sets. In the case of `CC[C@H](C)[C@H](NC(=O)CNC(=O)[C@H](CCCC(=O)O)NC(=O)[C@H](CO)NC(=O)[C@@H](N)Cc1cnc[nH]1)C(=O)N[C@@H](Cc1ccccc1)C(=O)N[C@H](C(=O)N[C@@H](CC(=O)O)C(=O)N[C@@H](CO)C(=O)N[C@@H](Cc1ccc(O)cc1)C(=O)N[C@@H](CO)C(=O)N[C@@H](CCCNC(=N)N)C(=O)N[C@@H](Cc1ccc(O)cc1)C(=O)N[C@@H](CCCNC(=N)N)C(=O)N[C@@H](CCCCN)C(=O)N[C@@H](CCC(N)=O)C(=O)N[C@@H](CCSC)C(=O)N[C@@H](C)C(=O)N[C@H](C(=O)N[C@@H](CCCCN)C(=O)N[C@@H](CCCCN)C(=O)N[C@@H](Cc1ccc(O)cc1)C(=O)N[C@@H](CC(C)C)C(=O)N[C@@H](C)C(=O)N[C@@H](C)C(=O)N[C@H](C(=O)N[C@@H](CC(C)C)C(=O)NCC(=O)N[C@@H](CCCCN)C(=O)N[C@@H](CCCNC(=N)N)C(=O)N[C@@H](Cc1ccc(O)cc1)C(=O)N[C@@H](CCCCN)C(=O)N[C@@H](CCC(N)=O)C(=O)N[C@@H](CCCNC(=N)N)C(=O)N[C@H](C(=O)N[C@@H](CCCCN)C(=O)N[C@@H](CC(N)=O)C(=O)N[C@@H](CCCCN)C(N)=O)C(C)C)C(C)C)C(C)C)[C@@H](C)O` (H-HS[Aad]GIFTDSYSRYRKQMAVKKYLAAVLGKRYKQRVKNK-NH2), the EC50 in assay [1] worked out at 37.6 nM. Also, the IC50 in assay [2] is 12.5 nM. For the same molecule, in assay [3], the Emax was found to be 18.2%.

Take `CC[C@H](C)[C@H](NC(=O)CNC(=O)[C@H](CC(=O)O)N(C)C(=O)[C@H](CO)NC(=O)[C@@H](N)Cc1cnc[nH]1)C(=O)N[C@@H](Cc1ccccc1)C(=O)N[C@H](C(=O)N[C@@H](CC(=O)O)C(=O)N[C@@H](CO)C(=O)N[C@@H](Cc1ccc(O)cc1)C(=O)N[C@@H](CO)C(=O)N[C@@H](CCCNC(=N)N)C(=O)N[C@@H](Cc1ccc(O)cc1)C(=O)N[C@@H](CCCNC(=N)N)C(=O)N[C@@H](CCCCN)C(=O)N[C@@H](CCC(N)=O)C(=O)N[C@@H](CCSC)C(=O)N[C@@H](C)C(=O)N[C@H](C(=O)N[C@@H](CCCCN)C(=O)N[C@@H](CCCCN)C(=O)N[C@@H](Cc1ccc(O)cc1)C(=O)N[C@@H](CC(C)C)C(=O)N[C@@H](C)C(=O)N[C@@H](C)C(=O)N[C@H](C(=O)N[C@@H](CC(C)C)C(N)=O)C(C)C)C(C)C)[C@@H](C)O`: the EC50 in assay [1] is 418 nM. Also, in assay [2], the IC50 was 25.2 nM. Also, the Emax in assay [3] came out at 89.2%.

`CC[C@H](C)[C@H](NC(=O)CNC(=O)[C@H](C)NC(=O)[C@H](CO)NC(=O)[C@@H](N)Cc1cnc[nH]1)C(=O)N[C@@H](Cc1ccccc1)C(=O)N[C@H](C(=O)N[C@@H](CC(=O)O)C(=O)N[C@@H](CO)C(=O)N[C@@H](Cc1ccc(O)cc1)C(=O)N[C@@H](CO)C(=O)N[C@@H](CCCNC(=N)N)C(=O)N[C@@H](Cc1ccc(O)cc1)C(=O)N[C@@H](CCCNC(=N)N)C(=O)N[C@@H](CCCCN)C(=O)N[C@@H](CCC(N)=O)C(=O)N[C@@H](CCSC)C(=O)N[C@@H](C)C(=O)N[C@H](C(=O)N[C@@H](CCCCN)C(=O)N[C@@H](CCCCN)C(=O)N[C@@H](Cc1ccc(O)cc1)C(=O)N[C@@H](CC(C)C)C(=O)N[C@@H](C)C(=O)N[C@@H](C)C(=O)N[C@H](C(=O)N[C@@H](CC(C)C)C(N)=O)C(C)C)C(C)C)[C@@H](C)O`: the EC50 in assay [1] came to 538 nM. In assay [2], the IC50 was found to be 602 nM. Also, in assay [3], the maximal effect (Emax) was 18.4%.

Turning to `CC[C@H](C)[C@H](NC(=O)CNC(=O)[C@H](CC(=O)O)N(C)C(=O)[C@H](CO)NC(=O)[C@@H](N)Cc1cnc[nH]1)C(=O)N[C@@H](Cc1ccccc1)C(=O)N[C@H](C(=O)N[C@@H](CC(=O)O)C(=O)N[C@@H](CO)C(=O)N[C@@H](Cc1ccc(O)cc1)C(=O)N[C@@H](CO)C(=O)N[C@@H](CCCNC(=N)N)C(=O)N[C@@H](Cc1ccc(O)cc1)C(=O)N[C@@H](CCCNC(=N)N)C(=O)N[C@@H](CCCCN)C(=O)N[C@@H](CCC(N)=O)C(=O)N[C@@H](CCSC)C(=O)N[C@@H](C)C(=O)N[C@H](C(=O)N[C@@H](CCCCN)C(=O)N[C@@H](CCCCN)C(=O)N[C@@H](Cc1ccc(O)cc1)C(=O)N[C@@H](CC(C)C)C(=O)N[C@@H](C)C(=O)N[C@@H](C)C(=O)N[C@H](C(=O)N[C@@H](CC(C)C)C(=O)NCC(=O)N[C@@H](CCCCN)C(=O)N[C@@H](CCCNC(=N)N)C(=O)N[C@@H](Cc1ccc(O)cc1)C(=O)N[C@@H](CCCCN)C(=O)N[C@@H](CCC(N)=O)C(=O)N[C@@H](CCCNC(=N)N)C(=O)N[C@H](C(=O)N[C@@H](CCCCN)C(=O)N[C@@H](CC(N)=O)C(=O)N[C@@H](CCCCN)C(N)=O)C(C)C)C(C)C)C(C)C)[C@@H](C)O`, in assay [1], the EC50 worked out at 219 nM. Also, the IC50 in assay [2] was 10.4 nM. Besides, the Emax in assay [3] came to 92.5%.

Take `CC[C@H](C)[C@H](NC(=O)CNC(=O)[C@H](CC(=O)O)NC(=O)[C@@H]1C[C@@H](O)CN1C(=O)[C@@H](N)Cc1cnc[nH]1)C(=O)N[C@@H](Cc1ccccc1)C(=O)N[C@H](C(=O)N[C@@H](CC(=O)O)C(=O)N[C@@H](CO)C(=O)N[C@@H](Cc1ccc(O)cc1)C(=O)N[C@@H](CO)C(=O)N[C@@H](CCCNC(=N)N)C(=O)N[C@@H](Cc1ccc(O)cc1)C(=O)N[C@@H](CCCNC(=N)N)C(=O)N[C@@H](CCCCN)C(=O)N[C@@H](CCC(N)=O)C(=O)N[C@@H](CCSC)C(=O)N[C@@H](C)C(=O)N[C@H](C(=O)N[C@@H](CCCCN)C(=O)N[C@@H](CCCCN)C(=O)N[C@@H](Cc1ccc(O)cc1)C(=O)N[C@@H](CC(C)C)C(=O)N[C@@H](C)C(=O)N[C@@H](C)C(=O)N[C@H](C(=O)N[C@@H](CC(C)C)C(N)=O)C(C)C)C(C)C)[C@@H](C)O`: in assay [1], the concentration for a half-maximal effect (EC50) was 2.3 nM. Besides, the IC50 in assay [2] came to 8.5 nM. The Emax in assay [3] stood at 89.2%.

`CC[C@H](C)[C@H](NC(=O)C(C)(C)NC(=O)[C@H](CC(=O)O)NC(=O)[C@H](CO)NC(=O)[C@@H](N)Cc1cnc[nH]1)C(=O)N[C@@H](Cc1ccccc1)C(=O)N[C@H](C(=O)N[C@@H](CC(=O)O)C(=O)N[C@@H](CO)C(=O)N[C@@H](Cc1ccc(O)cc1)C(=O)N[C@@H](CO)C(=O)N[C@@H](CCCNC(=N)N)C(=O)N[C@@H](Cc1ccc(O)cc1)C(=O)N[C@@H](CCCNC(=N)N)C(=O)N[C@@H](CCCCN)C(=O)N[C@@H](CCC(N)=O)C(=O)N[C@@H](CCSC)C(=O)N[C@@H](C)C(=O)N[C@H](C(=O)N[C@@H](CCCCN)C(=O)N[C@@H](CCCCN)C(=O)N[C@@H](Cc1ccc(O)cc1)C(=O)N[C@@H](CC(C)C)C(=O)N[C@@H](C)C(=O)N[C@@H](C)C(=O)N[C@H](C(=O)N[C@@H](CC(C)C)C(N)=O)C(C)C)C(C)C)[C@@H](C)O`: in assay [1], the EC50 came out at 49.4 nM. Moreover, the IC50 in assay [2] amounted to 51.4 nM. The Emax in assay [3] worked out at 90.2%.

Take `CC[C@H](C)[C@H](NC(=O)CNC(=O)[C@H](CC(=O)O)NC(=O)C(C)(C)NC(=O)[C@@H](N)Cc1cnc[nH]1)C(=O)N[C@@H](Cc1ccccc1)C(=O)N[C@H](C(=O)N[C@@H](CC(=O)O)C(=O)N[C@@H](CO)C(=O)N[C@@H](Cc1ccc(O)cc1)C(=O)N[C@@H](CO)C(=O)N[C@@H](CCCNC(=N)N)C(=O)N[C@@H](Cc1ccc(O)cc1)C(=O)N[C@@H](CCCNC(=N)N)C(=O)N[C@@H](CCCCN)C(=O)N[C@@H](CCC(N)=O)C(=O)N[C@@H](CCSC)C(=O)N[C@@H](C)C(=O)N[C@H](C(=O)N[C@@H](CCCCN)C(=O)N[C@@H](CCCCN)C(=O)N[C@@H](Cc1ccc(O)cc1)C(=O)N[C@@H](CC(C)C)C(=O)N[C@@H](C)C(=O)N[C@@H](C)C(=O)N[C@H](C(=O)N[C@@H](CC(C)C)C(=O)NCC(=O)N[C@@H](CCCCN)C(=O)N[C@@H](CCCNC(=N)N)C(=O)N[C@@H](Cc1ccc(O)cc1)C(=O)N[C@@H](CCCCN)C(=O)N[C@@H](CCC(N)=O)C(=O)N[C@@H](CCCNC(=N)N)C(=O)N[C@H](C(=O)N[C@@H](CCCCN)C(=O)N[C@@H](CC(N)=O)C(=O)N[C@@H](CCCCN)C(N)=O)C(C)C)C(C)C)C(C)C)[C@@H](C)O` (H-H[Aib]DGIFTDSYSRYRKQMAVKKYLAAVLGKRYKQRVKNK-NH2): the EC50 in assay [1] turned out to be 4.3 nM. For the same molecule, the IC50 in assay [2] was determined as 7.2 nM. Also, the Emax in assay [3] is 94.8%.

Turning to `CC[C@H](C)[C@H](NC(=O)CNC(=O)[C@H](CC(=O)O)NC(=O)[C@H](CO)NC(=O)[C@@H](N)Cc1cnc[nH]1)C(=O)N[C@@H](Cc1cccc2ccccc12)C(=O)N[C@H](C(=O)N[C@@H](CC(=O)O)C(=O)N[C@@H](CO)C(=O)N[C@@H](Cc1ccc(O)cc1)C(=O)N[C@@H](CO)C(=O)N[C@@H](CCCNC(=N)N)C(=O)N[C@@H](Cc1ccc(O)cc1)C(=O)N[C@@H](CCCNC(=N)N)C(=O)N[C@@H](CCCCN)C(=O)N[C@@H](CCC(N)=O)C(=O)N[C@@H](CCSC)C(=O)N[C@@H](C)C(=O)N[C@H](C(=O)N[C@@H](CCCCN)C(=O)N[C@@H](CCCCN)C(=O)N[C@@H](Cc1ccc(O)cc1)C(=O)N[C@@H](CC(C)C)C(=O)N[C@@H](C)C(=O)N[C@@H](C)C(=O)N[C@H](C(=O)N[C@@H](CC(C)C)C(N)=O)C(C)C)C(C)C)[C@@H](C)O`, the concentration for a half-maximal effect (EC50) in assay [1] turned out to be 0.7 nM. In addition, the half-maximal inhibitory concentration (IC50) in assay [2] stood at 6.5 nM. Further, the Emax in assay [3] is 110%.
